Shown are actives, neighbours in structure and some others; about 2.1% of the full set was active somewhere.
M1 antag – antagonists of human M1 muscarinic receptor; P11229; CHO-K1 hM1, Fluo-8 calcium fluorescence, ACh EC80 antagonist; hit rate 1.3% among 360,000; inhibition, % at 3 µM; AID 588852;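 active = percent inhibition above its own plate's cutoff, namely the mean of that plate's compound wells plus 3 SD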;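 note: peak over basal fluorescence ratio during 140 s after agonist addition; 0% = ACh EC80 plus DMSO and 100% = DMSO alone without agonist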
M5 PAM – positive allosteric modulators of human muscarinic M5 receptor; P08912; CHO-K1 hM5, Fluo-8 calcium, ACh EC20 PAM; 0% = ACh EC20, 100% = ACh EC100; activation, % at 3 µM; hit rate 0.3% among 360,000; AID 624038;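 active = activation above the run cutoff, the mean activation of all test compounds plus 3 SD, cut at about 18% in these data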
Target sequence (P08912 whole entry, looked up): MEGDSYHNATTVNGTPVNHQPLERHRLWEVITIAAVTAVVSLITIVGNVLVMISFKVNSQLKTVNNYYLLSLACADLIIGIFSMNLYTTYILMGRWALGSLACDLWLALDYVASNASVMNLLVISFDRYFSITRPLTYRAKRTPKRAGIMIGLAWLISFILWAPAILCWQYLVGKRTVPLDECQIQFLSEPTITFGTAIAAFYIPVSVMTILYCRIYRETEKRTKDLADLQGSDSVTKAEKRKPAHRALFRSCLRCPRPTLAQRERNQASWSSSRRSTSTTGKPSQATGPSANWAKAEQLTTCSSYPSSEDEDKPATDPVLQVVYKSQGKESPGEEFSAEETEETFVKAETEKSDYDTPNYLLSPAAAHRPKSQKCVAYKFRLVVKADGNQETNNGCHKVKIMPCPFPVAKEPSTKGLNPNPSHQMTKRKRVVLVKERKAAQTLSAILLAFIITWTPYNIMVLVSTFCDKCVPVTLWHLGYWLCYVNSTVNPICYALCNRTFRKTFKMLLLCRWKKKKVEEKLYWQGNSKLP
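System: CHO-K1 hM5 cells. Reagent: acetylcholine, EC20 level. Compound dosing: single dose, 3 µM nominal final test concentration. Timing: Post-acetylcholine fluorescence recording 140 s. Detection: Fluo-8 calcium fluorescence. Read-out: % activation, ACh-normalized. Benchmarks: ACh EC20 and EC100 wells. Repeats: singlicate, one well per test compound.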
CHRM5 antagonist – CHRM5 antagonism in calcium assay; P08912; CHO-hM5 cells, Fluo-8 calcium fluorescence, ACh EC80; inhibition, % at 3 µM; hit rate 0.59% among 360,000; AID 624040;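 active = inhibition above a per-plate cutoff, the mean of that plate's test compounds plus 3 SD, cut at about 27% in these data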;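 note: 0% = acetylcholine EC80 with DMSO and 100% = DMSO without agonist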
CHRM1 PAM – positive allosteric modulators of human M1 muscarinic receptor; P11229; CHO-K1 hM1, Fluo-8 calcium fluorescence, ACh EC20; 0% = ACh EC20, 100% = maximal ACh; activation, % at 3 µM; hit rate 0.088% among 360,000; AID 588819; in the data active = activation above about 19%, passing the limit was not always enough
CHRM5 agonist – agonists of human muscarinic M5 receptor (CHRM5). hit rate 0.19% among 360,000. activation, % at 3 µM. AID 624037. P08912. CHO-K1 hM5 cells, Fluo-8 calcium fluorescence; 0% DMSO wells, 100% maximal acetylcholine response;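 active = activation above the run's mean over test compounds plus 3 SD, cut at about 23% in these data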;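 note: signal is peak over basal fluorescence ratio across the kinetic read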
M1 ag – agonists of human M1 muscarinic receptor; P11229; hit rate 0.33% among 360,000; AID 588814; activation, % at 3 µM; CHO-K1 hM1, Fluo-8 calcium fluorescence, agonist mode; 0% DMSO, 100% acetylcholine EC100;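 active = activation above the run's mean compound activation plus 3 SD, cut at about 16% in these data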;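 note: peak over basal fluorescence ratio within a 140 s kinetic read after compound addition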
Active calls of the source: *.

SMILES	M1 antag	M5 PAM	CHRM5 antagonist	CHRM1 PAM	CHRM5 agonist	M1 ag
O=C(NC1CC2CCC(C1)N2C(=O)NCc1ccccc1)C1CC1 (configuration not stated)	37*	2	-3	-17	-6	-6
Cc1c(P(=S)(c2ccccc2)c2ccccc2)[n+]2ccccc2n1C/C=C/c1ccccc1	56*	-18	22	-31	-4	-9
O=C(NCc1ccc2c(c1)OCO2)c1cc2ccccc2o1	-1	30*	1	4	-6	0
CC(=O)N1c2ccc(S(=O)(=O)NCCc3ccccc3)cc2CC1C (configuration not stated)	29*	-12	5	-14	3	1
CCc1nc2ccccc2nc1N1CCN(S(=O)(=O)c2ccc(Cl)cc2)CC1	-15	3	1	9	0	3
O=C(OCC(=O)N1N=C(c2ccc(Cl)cc2)CC1c1ccco1)c1cccnc1 (configuration not stated)	-2	18*	-1	13	6	-1
COc1ccc(NC(=O)CSC(C)c2nc3ccccc3c(=O)[nH]2)cc1 (configuration not stated)	-4	-3	5	7	-3	-4
NCC(O)CN(c1ccccc1)c1ccccc1 (configuration not stated)	7	-1	-5	-4	-4	-5
Cc1cccnc1C(NC(=O)C1CCN(Cc2ccc(Cl)cc2)CC1)c1ccc(F)cc1 (configuration not stated)	22	-6	0	-19	-3	-8
CCNc1nc(NC(C)C)nc(NC(C)(C)C)n1	33*	-3	9	-20	-13	-6
Fc1ccc(-n2cc(-c3ccccc3)c3c(N4CCOCC4)ncnc32)cc1	33*	-6	18	-10	2	-2
Cc1ccc(NC(=O)COc2ccccc2C(N)=O)cc1S(=O)(=O)N1CCCCCC1	33*	-33	25	-15	7	0
CCOC(=O)c1c(NC(=O)C2CCCO2)sc(C)c1C (configuration not stated)	47*	1	0	-19	-16	-5
C[C@@H]1CCCCCCCCC(=O)OCCN(C(=O)OC(C)(C)C)[C@H](C)CCCCCCCCC(=O)OCCN1C(=O)OC(C)(C)C	2	11	-1	2	7	-3
COc1cc(/C=C2/SC(=S)N(Cc3ccccc3)C2=O)ccc1O	4	1	11	1	23*	13
CCOC(=O)c1ccc(CNCc2ccccc2)cc1	52*	-12	5	-24	-7	-12
Cc1cccc2c1N(CCCOc1ccccc1)C(=O)C2=O	-12	-1	2	13	27*	20*
CCC1CCCCN1CCCNC(=O)c1ccc2c(c1)N(Cc1ccc(F)cc1)C(=O)c1ccccc1S2=O (configuration not stated)	71*	-9	6	-22	-11	-7
CCOC(=O)c1c(C)nc2sc(C(=O)Nc3ccc(C(C)=O)cc3)c(N)c2c1-c1ccc(OC)cc1	38*	-1	8	-9	5	-2
C=CCN1C(=O)NC(c2ccc(OC)cc2)(C(F)(F)F)S/C1=C(\C#N)c1nnc(N2CCOCC2)n1-c1ccccc1 (configuration not stated)	-8	-1	-2	5	4	19*
COc1ccc(CCNC(=O)c2ccc(CN3CCC(Cc4ccccc4)CC3)cc2)cc1OC	48*	-17	23	-26	-7	-7
CN1/C(=C\C(=O)c2ccco2)C(C)(C)c2ccccc21	31*	-14	44*	-10	4	0
Cc1cccc(OCCN2C(=O)C(=O)c3cc(C)ccc32)c1	0	0	7	-4	17	-3
O=S(=O)(c1cc(Br)ccc1Br)N1CCCCCC1	-17	-1	1	21	-4	-1
O=C1CCCC2=C1C(c1ccc(O)c(O)c1)c1c(ccc3ncccc13)N2 (configuration not stated)	7	-2	6	-1	0	-8
SMILES	M1 antag	M5 PAM	CHRM5 antagonist	CHRM1 PAM	CHRM5 agonist	M1 ag
CCOC(=O)N1CCC(N2CCN(Cc3ccccc3)C(CCO)C2)CC1 (configuration not stated)	12	-2	8	-13	-10	-14
CCN(CC)S(=O)(=O)c1ccc2[nH]c(=O)cc(C(=O)Nc3ccccc3N3CCOCC3)c2c1	-6	-6	8	6	-1	-3
Cc1cc(C(=O)CCl)c(C)n1CCc1ccc(F)cc1	-8	2	5	6	-5	-6
Cc1cc(C(=O)N2CCC(C)CC2)on1	-8	18*	6	3	1	-2
CNCCCCOc1ccccc1-c1ccccc1	37*	-17	19	-23	-5	-8
CCN1CCN(S(=O)(=O)c2cc(OC)ccc2OC)CC1	10	-4	1	-5	-1	-4
COc1ccc(S(=O)(=O)Nc2ccc(Cc3ccncc3)cc2)cc1OC	2	-8	14	-4	4	-7
Cc1ccc(NC(=O)COc2cccc(C)c2C)cc1S(=O)(=O)N1CCCCCC1	15	-12	15	-8	0	-2
CCCS(=O)(=O)NC(=O)C1(C)CCN(C(=O)c2ccccc2Br)C1 (configuration not stated)	-27	-2	4	27*	0	3
Cc1ccc(O)c(NC(=O)c2cc(-c3ccccc3Cl)on2)c1	-15	-9	28*	2	-8	-2
O=C(Nc1ccccc1N1CCCC1)c1cccc(F)c1	1	-1	2	-5	-6	-8
CC(=O)c1cn(CCOc2cc(C)ccc2C)c2ccccc12	26*	-23	33*	-10	0	2
O=C(NCCCN1CCOCC1)c1ccc2c(c1)N(Cc1cccc(Cl)c1)C(=O)c1ccccc1S2=O (configuration not stated)	10	-1	2	-7	-9	-4
CC(CN1CCCCC1)OC(=O)C1c2ccccc2Oc2ccccc21 (configuration not stated)	87*	-56	16	-21	-13	-4
N#C/C(=C\c1ccc(N2CCCCC2)o1)C(=O)Nc1cccc(Br)c1	66*	-22	59*	-23	60*	68*
CCCCn1c(-c2csc3c2CCC(C)C3)n[nH]c1=S (configuration not stated)	47*	-20	13	-21	-12	-8
CCOC(=O)C1=NN(C(=O)c2ccc(OC)cc2)C(O)(c2ccc(Cl)cc2)C1 (configuration not stated)	1	0	7	-7	1	-2
CC(C)N=C1SC(CC(=O)Nc2ccccc2)C(=O)N1C(C)C (configuration not stated)	26*	-17	10	-16	3	-1
CCOc1ccc(S(=O)(=O)N2CCN(C(=O)c3cc(-c4ccccc4)nn3-c3ccccc3)CC2)cc1	-1	2	-1	5	2	-1
CCOC(=O)C1CCCN(C(=O)c2[nH]c(C(F)(F)F)nc2-c2ccccc2)C1 (configuration not stated)	-9	5	1	-10	6	17*
CCN(CC)C(=O)CSc1nnc([C@H](Cc2c[nH]c3ccccc23)NC(=O)OC(C)(C)C)o1	-9	-4	-2	7	2	-4
CN(C)CCNc1nc2sc3c(c2c(=O)n1Cc1ccccc1)CCCCC3	73*	5	6	-30	6	-11
